Test results published in ChEMBL document CHEMBL3751740, “New MKLP-2 inhibitors in the paprotrain series: Design, synthesis and biological evaluations” (Bioorg Med Chem, 2016).
Activity calls are given as the source filed them. The rule behind the calls is not given here.

Key:
HT-29 = assay: Growth inhibition of human HT-29 cells incubated for 4 days by WST-1 assay; format: functional; conditions: HT-29, 96 h
Method in brief: (§1)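 Cells were kept at 37 °C under 5% CO2 and plated on day 0 at 500–5000 cells/well. On day 1 they received ten concentrations from 0.0025 to 50 µM (final), in triplicate. On day 4 WST-1 was added, followed by 30 min–4 h incubation and absorbance at 450 nm. GI50 is the concentration killing 50% of cells.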

KB = assay: Growth inhibition of human KB cells at 10 uM after 72 hrs by MTS assay; format: functional; conditions: read-out: GI
Method in brief: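 KB cells were grown in DMEM with 25 mM glucose and 10% FCS at 37 °C, 5% CO2, and seeded at 500 cells/well. 24 h later, compound in DMSO (1% final) was added at 10 µM or 1 µM for 72 h; controls received DMSO alone. Runs were in duplicate. Viable cells were read with MTS at 490 nm.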

Ovis aries [1] = organism: Ovis aries; assay: Induction of sheep brain microtubule disassembly by UV spectrophotometric analysis
Method in brief: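 Sheep brain tubulin, purified by two assembly/disassembly cycles and held in MES buffer with GTP at pH 6.6, was polymerized at 37 °C for 10 min. Compound was then added to the MTs at 0 °C and depolymerization was followed over the next few minutes by turbidity at 350 nm.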

MDA-MB-231 = assay: Growth inhibition of human MDA-MB-231 cells incubated for 4 days by WST-1 assay; format: functional; conditions: MDA-MB-231, 96 h; method in brief: as §1
NCI-H460 = assay: Growth inhibition of human NCI-H460 cells incubated for 4 days by WST-1 assay; format: functional; conditions: NCI-H460, 96 h; method in brief: as §1
[2] = Growth inhibition of human MIAPaCa2 cells incubated for 4 days by WST-1 assay; format: functional; conditions: MIA PaCa-2, 96 h; method in brief: as §1
K562 = assay: Growth inhibition of human K562 cells incubated for 4 days by WST-1 assay; format: functional; conditions: K562, 96 h; method in brief: as §1
HepG2 = assay: Growth inhibition of human HepG2 cells incubated for 4 days by WST-1 assay; format: functional; conditions: HepG2, 96 h; method in brief: as §1
MCF7 = assay: Growth inhibition of human MCF7 cells incubated for 4 days by WST-1 assay; format: functional; conditions: MCF7, 96 h; method in brief: as §1
A549 = assay: Growth inhibition of human A549 cells incubated for 4 days by WST-1 assay; format: functional; conditions: A549, 96 h; method in brief: as §1
Ovis aries [3] = organism: Ovis aries; assay: Inhibition of sheep brain tubulin polymerization by UV spectrophotometric analysis; conditions: concentration not given here
Method in brief: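 Tubulin purified from sheep brain by two assembly/disassembly cycles, about 2–3 mg/mL in 0.1 M MES, 0.5 mM MgCl2, 1 mM EGTA, 1 mM GTP, pH 6.6. Compound in DMSO added at 0 °C, then moved to a 37 °C thermostated cell. Assembly followed by turbidity at 350 nm for a few min.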

[4] = Growth inhibition of human HCT116 cells incubated for 4 days by WST-1 assay; format: functional; conditions: HCT-116, 96 h; method in brief: as §1
[5] = Growth inhibition of human PK59 cells incubated for 4 days by WST-1 assay; format: functional; conditions: PK-59, 96 h; method in brief: as §1

GI50 (HT-29): > 50 µM
Activity (Ovis aries [1]): inactive
GI50 (MDA-MB-231): > 50 µM
GI50 (NCI-H460): > 50 µM
GI50 (K562): 21.6 µM
GI50 (HepG2): > 50 µM
GI50 (MCF7): > 50 µM
GI50 (A549): > 50 µM
inhibition (Ovis aries [3]): 11%
Structure (SMILES): N#C/C(=C\c1cccnc1)c1c[nH]c2ccccc12
IC25 (HT-29): 7.5 µM
inhibition of growth at 10 µM (KB): 27%
IC25 (NCI-H460): 18.5 µM
GI50 [2]: > 50 µM
IC25 (MCF7): 28.6 µM
GI50 [4]: > 50 µM
GI50 [5]: > 50 µM
